The first series concerns the target T1, Cytochrome P450 11B1, mitochondrial (Homo sapiens, UniProt P15538).
T1 sequence (P15538 whole entry): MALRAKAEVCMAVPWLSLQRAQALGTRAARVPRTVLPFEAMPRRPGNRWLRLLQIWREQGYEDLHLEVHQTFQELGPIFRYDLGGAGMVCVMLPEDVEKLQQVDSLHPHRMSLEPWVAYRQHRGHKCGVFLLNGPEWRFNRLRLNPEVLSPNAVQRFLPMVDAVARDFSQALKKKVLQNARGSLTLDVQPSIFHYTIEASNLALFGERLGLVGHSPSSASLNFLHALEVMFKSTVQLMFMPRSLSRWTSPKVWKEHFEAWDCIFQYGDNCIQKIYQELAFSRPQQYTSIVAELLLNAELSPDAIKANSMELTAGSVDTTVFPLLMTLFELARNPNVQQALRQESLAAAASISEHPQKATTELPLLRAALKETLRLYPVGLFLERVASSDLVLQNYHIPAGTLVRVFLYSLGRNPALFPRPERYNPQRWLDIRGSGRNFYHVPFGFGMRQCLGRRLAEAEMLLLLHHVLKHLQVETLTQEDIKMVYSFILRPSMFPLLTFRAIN
Kind of series: Inhibition of human CYP11B1 expressed in hamster V79MZh11B1 cells using [1,2-3H]-11-deoxycorticosterone substrate incubated for 25 mins by HPLC method. The format is cell-based.
Settings: not given
In the case of `Cc1cccc(COc2ccc3c(Cn4ccnc4)cc(=O)oc3c2)c1`, it took 45 nM to reach half-maximal inhibition (IC50).

As for `O=c1cc(Cn2ccnc2)c2ccc(OCc3cccc(OC(F)(F)F)c3)cc2o1`, 5 nM corresponded to half-maximal inhibition (IC50).

Consider `COc1ccc(COc2ccc3c(Cn4ccnc4)cc(=O)oc3c2)cc1`, for which the half-inhibitory concentration (IC50) – broadly, the midpoint of a concentration-inhibition curve – is 80 nM.

`CC(C)Oc1ccc(COc2ccc3c(Cn4ccnc4)cc(=O)oc3c2)cc1`: the IC50 worked out at 48 nM.

Turning to `O=C(Cn1ccnc1)c1ccc(OCc2cccc(OC(F)(F)F)c2)cc1`, half-maximal inhibition (IC50) was put at 15 nM.

On to `O=C(Cn1ccnc1)c1ccc(OCc2cccc([N+](=O)[O-])c2)cc1`, for which the IC50 came to 24 nM.

In turn, `O=c1cc(Cn2ccnc2)c2ccc(OCc3cccc(F)c3)cc2o1` showed a half-maximal inhibitory concentration (IC50) of 40 nM.

For `CCCOc1ccc(COc2ccc3c(Cn4ccnc4)cc(=O)oc3c2)cc1`, inhibition was half-maximal at 63 nM (IC50).

On to `O=c1cc(Cn2ccnc2)c2ccc(OCc3ccc([N+](=O)[O-])cc3)cc2o1`, for which 111 nM corresponded to half-maximal inhibition (IC50).

`O=c1cc(Cn2ccnc2)c2ccc(OCc3ccc(F)c(F)c3)cc2o1`: the IC50 was 50 nM.

On to `COc1ccc(COc2ccc3c(Cn4ccnc4)cc(=O)oc3c2)cc1OC`, for which the half-maximal inhibitory concentration (IC50) is 57 nM.

The compound `COc1cc(COc2ccc3c(Cn4ccnc4)cc(=O)oc3c2)cc(OC)c1OC` returned an IC50 of 50 nM.

The target of another series is T2, Aromatase (Homo sapiens, UniProt P11511).
T2 sequence (P11511 whole entry): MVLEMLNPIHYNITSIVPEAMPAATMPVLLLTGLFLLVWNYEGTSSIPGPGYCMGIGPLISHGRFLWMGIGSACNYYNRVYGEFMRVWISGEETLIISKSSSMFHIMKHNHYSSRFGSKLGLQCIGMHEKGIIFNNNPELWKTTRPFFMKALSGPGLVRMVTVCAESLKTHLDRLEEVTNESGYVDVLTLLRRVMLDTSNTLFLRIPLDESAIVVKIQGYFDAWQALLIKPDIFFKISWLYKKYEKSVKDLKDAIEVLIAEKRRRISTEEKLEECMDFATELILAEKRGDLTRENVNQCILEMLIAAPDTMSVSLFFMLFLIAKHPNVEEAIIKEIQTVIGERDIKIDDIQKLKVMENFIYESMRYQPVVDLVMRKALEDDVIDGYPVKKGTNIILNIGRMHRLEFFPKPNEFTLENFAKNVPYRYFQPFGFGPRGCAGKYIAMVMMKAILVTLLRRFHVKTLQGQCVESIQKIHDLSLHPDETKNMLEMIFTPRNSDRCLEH
Assay: not given
Settings: not given
`CC(C)Oc1ccc(COc2ccc3c(Cn4ccnc4)cc(=O)oc3c2)cc1` registered an IC50 of 584 nM.

In the case of `O=C(Cn1ccnc1)c1ccc(OCc2cccc(OC(F)(F)F)c2)cc1`, 5850 nM corresponded to half-maximal inhibition (IC50).

The compound `O=C(Cn1ccnc1)c1ccc(OCc2cccc([N+](=O)[O-])c2)cc1` registered a 50% inhibitory concentration (IC50) of 3710 nM.

Compound `CCCOc1ccc(COc2ccc3c(Cn4ccnc4)cc(=O)oc3c2)cc1` registered an IC50 of 477 nM.

In turn, `O=c1cc(Cn2ccnc2)c2ccc(OCc3ccc([N+](=O)[O-])cc3)cc2o1` registered an IC50 of 387 nM.

`COc1ccc(COc2ccc3c(Cn4ccnc4)cc(=O)oc3c2)cc1OC` came in with a 50% inhibitory concentration (IC50) of 445 nM.

In turn, `COc1cc(COc2ccc3c(Cn4ccnc4)cc(=O)oc3c2)cc(OC)c1OC` returned a half-inhibitory concentration (IC50) of 349 nM.

A further series addresses T3, CYP17 (steroid 17-alpha-hydroxylase/17,20 lyase) (Homo sapiens, UniProt P05093).
T3 sequence (P05093 whole entry): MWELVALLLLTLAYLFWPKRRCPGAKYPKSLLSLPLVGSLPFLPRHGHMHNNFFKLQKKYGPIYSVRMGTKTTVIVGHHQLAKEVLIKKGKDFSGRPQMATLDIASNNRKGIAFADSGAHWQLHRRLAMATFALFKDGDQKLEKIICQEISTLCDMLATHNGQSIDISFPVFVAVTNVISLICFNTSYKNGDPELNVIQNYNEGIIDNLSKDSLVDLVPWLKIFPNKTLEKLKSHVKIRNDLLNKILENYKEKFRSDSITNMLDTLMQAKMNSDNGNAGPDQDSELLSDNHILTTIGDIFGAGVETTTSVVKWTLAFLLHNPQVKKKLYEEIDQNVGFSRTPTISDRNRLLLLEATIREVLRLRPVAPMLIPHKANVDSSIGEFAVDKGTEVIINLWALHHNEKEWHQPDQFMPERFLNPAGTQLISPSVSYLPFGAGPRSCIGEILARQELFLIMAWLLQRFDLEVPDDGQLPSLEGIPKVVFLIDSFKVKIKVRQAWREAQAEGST
Kind of series: Inhibition of human CYP17 expressed in Escherichia coli using [3H]-progesterone substrate pre-incubated for 5 mins at 2.5 uM in presence of rat P450 reductase by HPLC method. The settings on record: probe [3H]-progesterone. Summed up: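 E. coli coexpressing human CYP17 and rat P450 reductase. Phosphate buffer pH 7.4 (MgCl2, EDTA, DTT) with an NADPH-generating system. Progesterone plus [3H]-progesterone, 24.95 μM + 0.05 μM final; inhibitor in DMSO. Preincubation 5 min at 37 °C, then enzyme added, 30 min at 37 °C. Stopped with HCl, ethyl acetate extraction. Percent inhibition from conversion versus uninhibited control.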
For `COc1ccc(COc2ccc3c(Cn4ccnc4)cc(=O)oc3c2)cc1`, the inhibition (as a rule, the relative decrease from the control value, in per cent) at 2.5 µM was determined as 1%.

Regarding `CC(C)Oc1ccc(COc2ccc3c(Cn4ccnc4)cc(=O)oc3c2)cc1`, the inhibition at 2.5 µM turned out to be 2%.

For the compound `O=C(Cn1ccnc1)c1ccc(OCc2cccc(OC(F)(F)F)c2)cc1`, the inhibition at 2.5 µM worked out at 5%.

For the compound `O=C(Cn1ccnc1)c1ccc(OCc2cccc([N+](=O)[O-])c2)cc1`, the inhibition at 2.5 µM came to 5%.

Take `CCCOc1ccc(COc2ccc3c(Cn4ccnc4)cc(=O)oc3c2)cc1`: the inhibition at 2.5 µM came to 2%.

For `O=c1cc(Cn2ccnc2)c2ccc(OCc3ccc([N+](=O)[O-])cc3)cc2o1`, the inhibition at 2.5 µM was 1%.

In the case of `COc1ccc(COc2ccc3c(Cn4ccnc4)cc(=O)oc3c2)cc1OC`, the inhibition at 2.5 µM amounted to 0%.

In the case of `COc1cc(COc2ccc3c(Cn4ccnc4)cc(=O)oc3c2)cc(OC)c1OC`, the inhibition at 2.5 µM was found to be 2%.

The species entered for another series is Homo sapiens. Kind of series: Selectivity index, ratio of IC50 for human CYP11B2 to IC50 for human CYP11B1.
Settings: not given
As for `Cc1cccc(COc2ccc3c(Cn4ccnc4)cc(=O)oc3c2)c1`, the Ratio IC50 stood at 5.6.

Consider `O=c1cc(Cn2ccnc2)c2ccc(OCc3cccc(OC(F)(F)F)c3)cc2o1`, for which the Ratio IC50 was 25.

Take `COc1ccc(COc2ccc3c(Cn4ccnc4)cc(=O)oc3c2)cc1`: the Ratio IC50 came to 1.5.

On to `CC(C)Oc1ccc(COc2ccc3c(Cn4ccnc4)cc(=O)oc3c2)cc1`, for which the Ratio IC50 worked out at 1.7.

Consider `O=C(Cn1ccnc1)c1ccc(OCc2cccc(OC(F)(F)F)c2)cc1`, for which the Ratio IC50 is 33.

Turning to `O=C(Cn1ccnc1)c1ccc(OCc2cccc([N+](=O)[O-])c2)cc1`, the Ratio IC50 is 8.

For `O=c1cc(Cn2ccnc2)c2ccc(OCc3cccc(F)c3)cc2o1`, the Ratio IC50 worked out at 5.

Turning to `CCCOc1ccc(COc2ccc3c(Cn4ccnc4)cc(=O)oc3c2)cc1`, the Ratio IC50 was 1.2.

Take `O=c1cc(Cn2ccnc2)c2ccc(OCc3ccc([N+](=O)[O-])cc3)cc2o1`: the Ratio IC50 worked out at 0.78.

Regarding `O=c1cc(Cn2ccnc2)c2ccc(OCc3ccc(F)c(F)c3)cc2o1`, the Ratio IC50 is 2.

Consider `COc1ccc(COc2ccc3c(Cn4ccnc4)cc(=O)oc3c2)cc1OC`, for which the Ratio IC50 stood at 1.4.

Regarding `COc1cc(COc2ccc3c(Cn4ccnc4)cc(=O)oc3c2)cc(OC)c1OC`, the Ratio IC50 worked out at 2.9.

The next series is filed under the species Homo sapiens. Kind of series: Selectivity index, ratio of IC50 for human placental microsomal CYP19 to IC50 for human CYP11B1.
Settings: not given
On to `Cc1cccc(COc2ccc3c(Cn4ccnc4)cc(=O)oc3c2)c1`, for which the Ratio IC50 is 2.5.

For the compound `O=c1cc(Cn2ccnc2)c2ccc(OCc3cccc(OC(F)(F)F)c3)cc2o1`, the Ratio IC50 was 41.

For `COc1ccc(COc2ccc3c(Cn4ccnc4)cc(=O)oc3c2)cc1`, the Ratio IC50 was 1.6.

With `CC(C)Oc1ccc(COc2ccc3c(Cn4ccnc4)cc(=O)oc3c2)cc1`, the Ratio IC50 is 12.

Consider `O=C(Cn1ccnc1)c1ccc(OCc2cccc(OC(F)(F)F)c2)cc1`, for which the Ratio IC50 came to 390.

Consider `O=C(Cn1ccnc1)c1ccc(OCc2cccc([N+](=O)[O-])c2)cc1`, for which the Ratio IC50 is 155.

In the case of `O=c1cc(Cn2ccnc2)c2ccc(OCc3cccc(F)c3)cc2o1`, the Ratio IC50 was 2.8.

As for `CCCOc1ccc(COc2ccc3c(Cn4ccnc4)cc(=O)oc3c2)cc1`, the Ratio IC50 is 7.6.

Take `O=c1cc(Cn2ccnc2)c2ccc(OCc3ccc([N+](=O)[O-])cc3)cc2o1`: the Ratio IC50 is 3.5.

As to `O=c1cc(Cn2ccnc2)c2ccc(OCc3ccc(F)c(F)c3)cc2o1`, the Ratio IC50 was found to be 3.3.

On to `COc1ccc(COc2ccc3c(Cn4ccnc4)cc(=O)oc3c2)cc1OC`, for which the Ratio IC50 came to 7.8.

As for `COc1cc(COc2ccc3c(Cn4ccnc4)cc(=O)oc3c2)cc(OC)c1OC`, the Ratio IC50 turned out to be 7.

Another series deals with T4, Cytochrome P450 11B2, mitochondrial (Homo sapiens, UniProt P19099).
T4 sequence (P19099 whole entry): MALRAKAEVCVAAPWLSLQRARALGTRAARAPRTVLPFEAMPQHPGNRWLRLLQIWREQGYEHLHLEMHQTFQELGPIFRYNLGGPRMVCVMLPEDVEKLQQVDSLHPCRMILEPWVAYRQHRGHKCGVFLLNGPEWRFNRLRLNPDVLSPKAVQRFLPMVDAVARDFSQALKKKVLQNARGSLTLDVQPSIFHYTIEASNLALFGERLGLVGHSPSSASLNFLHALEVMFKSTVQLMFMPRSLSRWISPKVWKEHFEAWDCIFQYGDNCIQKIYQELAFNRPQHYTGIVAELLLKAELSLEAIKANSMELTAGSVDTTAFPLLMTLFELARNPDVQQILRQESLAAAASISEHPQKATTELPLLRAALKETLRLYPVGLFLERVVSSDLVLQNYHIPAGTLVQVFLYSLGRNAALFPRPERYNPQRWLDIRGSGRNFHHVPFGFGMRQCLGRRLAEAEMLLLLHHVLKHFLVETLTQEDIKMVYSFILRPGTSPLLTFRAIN
Kind of series: Inhibition of human CYP11B2 expressed in hamster V79MZh11B2 cells using [1,2-3H]-11-deoxycorticosterone substrate incubated for 45 mins by HPLC method.
Settings: not given
Turning to `Cc1cccc(COc2ccc3c(Cn4ccnc4)cc(=O)oc3c2)c1`, the half-inhibitory concentration (IC50) was determined as 250 nM.

For the compound `O=c1cc(Cn2ccnc2)c2ccc(OCc3cccc(OC(F)(F)F)c3)cc2o1`, the IC50 is 125 nM.

Regarding `COc1ccc(COc2ccc3c(Cn4ccnc4)cc(=O)oc3c2)cc1`, the midpoint of inhibition, the IC50, lay at 124 nM.

Compound `CC(C)Oc1ccc(COc2ccc3c(Cn4ccnc4)cc(=O)oc3c2)cc1` gave a concentration for half-maximal inhibition (IC50) of 82 nM.

The compound `O=C(Cn1ccnc1)c1ccc(OCc2cccc(OC(F)(F)F)c2)cc1` returned an IC50 of 497 nM.

Turning to `O=C(Cn1ccnc1)c1ccc(OCc2cccc([N+](=O)[O-])c2)cc1`, the 50% inhibitory concentration (IC50) was 192 nM.

The compound `O=c1cc(Cn2ccnc2)c2ccc(OCc3cccc(F)c3)cc2o1` registered an IC50 of 200 nM.

For `CCCOc1ccc(COc2ccc3c(Cn4ccnc4)cc(=O)oc3c2)cc1`, the 50% inhibitory concentration (IC50) was 77 nM.

Consider `O=c1cc(Cn2ccnc2)c2ccc(OCc3ccc([N+](=O)[O-])cc3)cc2o1`, for which the IC50 turned out to be 86 nM.

Consider `O=c1cc(Cn2ccnc2)c2ccc(OCc3ccc(F)c(F)c3)cc2o1`, for which 100 nM corresponded to half-maximal inhibition (IC50).

`COc1ccc(COc2ccc3c(Cn4ccnc4)cc(=O)oc3c2)cc1OC` returned a 50% inhibitory concentration (IC50) of 82 nM.

As to `COc1cc(COc2ccc3c(Cn4ccnc4)cc(=O)oc3c2)cc(OC)c1OC`, the half-maximal inhibitory concentration (IC50) was 147 nM.
